This is an account of results in article PMC3291815 (Circulation Research, 2011).

B2: CD40L (recombinant, His- and c-myc-tag fusion protein, E108 to L261) (ligand)
chain: ENSFEMQKGDQNPQIAAHVISEASSKTTSVLQWAEKGYYTMSNNLVTLENGKQLTVKRQGLYYIYAQVTFCSNREASSQAPFIASLCLKSPGRFERILLRAANTHSSAKPCGQQSIHLGGVFELQPGASVFVNVTDPSQVSHGTGFTSFGLLKL

Series [1] concerns the target T1, CD40L-Mac-1 I-domain interaction (Homo sapiens, UniProt P29965).
T1 sequence (P29965 108-261): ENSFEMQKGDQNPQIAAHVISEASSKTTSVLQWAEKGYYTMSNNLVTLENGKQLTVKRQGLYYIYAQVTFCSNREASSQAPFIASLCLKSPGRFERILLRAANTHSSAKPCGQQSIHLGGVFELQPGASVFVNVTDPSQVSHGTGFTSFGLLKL
The series is classed as binding. Put shortly: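 Recombinant CD40L (residues E108–L261, His- and c-myc-tagged) was incubated with immobilized Mac-1 I-domain alongside a range of cyclized peptide or scrambled peptide concentrations. Bound CD40L was detected with anti-c-myc-HRP and TMB substrate by colorimetric read-out. Anti-CD40L (100 μg/ml) and saline served as controls.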

The test system of series [2] is Murine fibroblasts over-expressing CD40L. The class given is cell-based. The following applies: flow cytometry; not to mock-transfected control cells. (In general: In flow cytometry, cells or beads pass a laser one at a time.)
Series [3] is classed as in vivo, C57BL/6J mice. The following applies: after intraperitoneal injection, FITC-coupled peptide, plasma fluorescence. Put shortly: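 C57BL/6J mice received a single intraperitoneal injection of FITC- or TAMRA-labelled cyclized peptide or its scrambled control, at 100 or 200 μg. Plasma samples were collected at set time points, and peptide level was followed by plasma fluorescence.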

Series [4] has as its target B2. Put plainly: dynamic cell adhesion assay.
Series [5] has as its target T2, Mac-1 I-domain (recombinant, His-tag fusion protein, R115 to S340) (UniProt P11215 131-356). The experiment in a line: SPR.
The target of series [6] is T2, Mac-1 I-domain (recombinant, His-tag …). Put plainly: SPR. The source holds these as a separate data set. On the technique in general: In SPR one partner is held on a chip, and binding of the other changes the refractive index at the surface.

Read-outs that look alike come from different tables or passages of the source. Positions of bridges follow the written chain, without caps; N, C: chain ends. No end group written: not given here.

T2 sequence (P11215 131-356): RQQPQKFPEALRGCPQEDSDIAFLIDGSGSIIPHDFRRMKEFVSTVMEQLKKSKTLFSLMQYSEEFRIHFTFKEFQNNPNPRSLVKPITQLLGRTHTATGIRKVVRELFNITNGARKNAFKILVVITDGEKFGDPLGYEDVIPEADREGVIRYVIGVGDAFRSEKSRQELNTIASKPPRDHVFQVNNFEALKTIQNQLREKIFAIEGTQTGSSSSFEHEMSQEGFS

Take EQLKKSKTL [M7]: the IC50 (usually the point on the concentration scale where inhibition reaches its midpoint) in series [1] is 200 to 900 nM.

For the molecule “FITC-labeled cM7: cM7 coupled to fluorescein isothiocyanate (CEQLKKSKTLC; disulfide 1-11; also: FITC coupled, site not given here)”, the “Binding to Murine fibroblasts over-expressing CD40L” value in series [2] is on record as “concentration-dependently bound”. In series [3], the “Time of highest plasma availability” value worked out at 30 min.

B1: cM7, cyclised version of peptide M7 (peptide)
peptide: CEQLKKSKTLC
modifications: disulfide 1-11
On to B1, for which the IC50 in series [4] came to 206 nM. Regarding B2, the results for the Kd in series [5] and in series [6] were 671 nM and 214 nM, respectively.
